Experimental findings from ChEMBL document CHEMBL2311361, “Diminutive effect on T and B-cell proliferation of non-cytotoxic α-santonin derived 1,2,3-triazoles: a report” (Eur J Med Chem, 2013) are described below.

Data set [1] can be described thus: Immunosuppressive activity in Balb/c mouse B cells assessed as inhibition of LPS-induced cell proliferation at 10^-4 M after 48 hrs by MTT assay. The class given is functional. The gist of the method: (§1)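 Spleens taken aseptically from Balb/c mice (18–22 g). Single-cell suspension made in incomplete RPMI, RBCs lysed with Tris-ammonium chloride, cells washed, resuspended in complete RPMI and checked for viability by trypan blue. Cells seeded at 1 × 10⁶ cells/mL. Compounds in DMSO tested at 1×10⁻⁴, 1×10⁻⁵ and 1×10⁻⁶ M, 48 h, 37 °C, 5% CO₂.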
(In general: Tetrazolium assays rely on reduction of a dye to a coloured formazan, in cell work by metabolically active cells.)

A short description of data set [2]: Cytotoxicity against in Balb/c mouse T cells at 10^-5 M after 48 hrs by MTT assay. The class given is cell-based. Particulars: t-cell, 10 µM. The method, boiled down: as §1
Data set [3] can be described thus: Immunosuppressive activity in Balb/c mouse T cells assessed as inhibition of concanavalin A-induced cell proliferation at 10^-4 M after 48 hrs by MTT assay. In kind it is functional. The method, boiled down:
as §1

Data set [4] is described as follows: Cytotoxicity against in Balb/c mouse T cells at 10^-6 M after 48 hrs by MTT assay. The class given is cell-based. To be noted: t-cell, 1 µM. The method, boiled down: as §1
A short description of data set [5]: Cytotoxicity against in Balb/c mouse B cells at 10^-6 M after 48 hrs by MTT assay. In kind it is cell-based. To be noted: 1 µM. The method, boiled down:
as §1

A short description of data set [6]: Immunosuppressive activity in Balb/c mouse T cells assessed as inhibition of concanavalin A-induced cell proliferation at 10^-6 M after 48 hrs by MTT assay. In kind it is functional. To be noted: for inhibition at 1 µM: Mus musculus, Balb/c, T-cell, 48 h. The gist of the method: as §1
A short description of data set [7]: Immunosuppressive activity in Balb/c mouse B cells assessed as inhibition of LPS-induced cell proliferation at 10^-6 M after 48 hrs by MTT assay. The class given is functional. The gist of the method: as §1
A short description of data set [8]: Cytotoxicity against in Balb/c mouse B cells at 10^-5 M after 48 hrs by MTT assay. The class given is cell-based. Particulars: 10 µM. The gist of the method:
as §1

Data set [9] in a line: Immunosuppressive activity in Balb/c mouse B cells assessed as inhibition of LPS-induced cell proliferation at 10^-5 M after 48 hrs by MTT assay. The class given is functional. The gist of the method: as §1
A short description of data set [10]: Immunostimulant activity in Balb/c mouse T cells assessed as inhibition of concanavalin A-induced cell proliferation at 10^-5 M after 48 hrs by MTT assay. In kind it is functional. The gist of the method:
as §1

The nature of data set [11]: Cytotoxicity against in Balb/c mouse B cells at 10^-4 M after 48 hrs by MTT assay. The class given is cell-based. To be noted: 100 µM. The gist of the method:
as §1

Data set [12] is described as follows: Cytotoxicity against in Balb/c mouse T cells at 10^-4 M after 48 hrs by MTT assay. In kind it is cell-based. To be noted: t-cell, 100 µM. The gist of the method:
as §1

The nature of data set [13]: Immunosuppressive activity in Balb/c mouse T cells assessed as inhibition of concanavalin A-induced cell proliferation at 10^-5 M after 48 hrs by MTT assay. In kind it is functional. The method, boiled down:
as §1

Data set [14] in a line: Immunostimulant activity in Balb/c mouse B cells assessed as inhibition of LPS-induced cell proliferation at 10^-6 M after 48 hrs by MTT assay. The class given is functional. The method, boiled down: as §1
Data set [15] can be described thus: Immunostimulant activity in Balb/c mouse T cells assessed as inhibition of concanavalin A-induced cell proliferation at 10^-4 M after 48 hrs by MTT assay. To be noted: for inhibition at 100 µM: Mus musculus, Balb/c, T-cell, 48 h. In kind it is functional. The method, boiled down:
as §1

The term inhibition denotes the drop in the measured response relative to a control, in per cent. As for `Cc1cc(OCc2cnnn2-c2cccc(O)c2)c(C)c2c1CC[C@H]1[C@H](C)C(=O)O[C@@H]21`, the inhibition at 100 µM amounted to 9.16% in data set [1] and 10% in [3]. In addition, the Activity entry in data set [2] is recorded as “Non-toxic”; in [4], “Toxic”; in [5] it was “Toxic”; in [8], “Non-toxic”; in data set [11], “Non-toxic”; in [12], “Non-toxic”. For the same compound, the inhibition at 1 µM in data set [6] is 5.83%; in [7], 19.2%. Besides, the figures for the inhibition at 10 µM in data set [9] and in data set [10] were 7.5% and 22.5%, respectively.

For the compound `Cc1cc(OCc2cnnn2-c2ccc(C=O)cc2)c(C)c2c1CC[C@H]1[C@H](C)C(=O)O[C@@H]21`, the values for the inhibition at 100 µM in [1] and in data set [3] were 35% and 20.8%, respectively. Moreover, the Activity result in data set [2], in data set [4], in [5], in data set [8], in [11] and in data set [12] was “Non-toxic” in each case. The inhibition at 1 µM was found to be 5.83% in data set [6] and 24.2% in [7]. For the same compound, the inhibition at 10 µM in data set [13] is 6.66%; in [9], 22.5%.

For `COc1ccc2cc(-n3nncc3COc3cc(C)c4c(c3C)[C@@H]3OC(=O)[C@@H](C)[C@@H]3CC4)ccc2c1`, the figures for the inhibition at 100 µM in [1] and in data set [3] were 28.2% and 93.9%, respectively. In addition, the Activity entry in data set [2], in data set [4], in data set [5], in [8], in data set [11] and in data set [12] was “Non-toxic” throughout. Also, the inhibition at 1 µM in data set [6] turned out to be 93.9%; in [7], 25.6%. The inhibition at 10 µM came to 95.1% in [13] and 94% in [9].

In the case of `Cc1cc(OCc2cnnn2-c2ccccc2C(F)(F)F)c(C)c2c1CC[C@H]1[C@H](C)C(=O)O[C@@H]21`, the inhibition at 100 µM in [1] was 11.4%; in data set [3] it was 22.9%. For the same compound, the Activity entry in data set [2], in [4], in data set [5], in data set [8], in data set [11] and in data set [12] was “Non-toxic” in each case. For the same compound, the inhibition at 1 µM in data set [6] worked out at 7.14%; in [14] it was 62.9%. The results for the inhibition at 10 µM in data set [13] and in data set [9] were 30% and 31.4%, respectively.

With `Cc1cc(OCc2cnnn2-c2cccc(C(N)=O)c2)c(C)c2c1CC[C@H]1[C@H](C)C(=O)O[C@@H]21`, the inhibition at 100 µM turned out to be 8.42% in data set [1] and 6.31% in data set [3]. For the same compound, the Activity result in data set [2], in data set [4], in data set [5], in data set [8], in [11] and in data set [12] was “Non-toxic” throughout. For the same compound, the values for the inhibition at 1 µM in data set [6] and in data set [7] were 28.4% and 44.2%, respectively. Also, the values for the inhibition at 10 µM in data set [13] and in data set [9] were 29.5% and 36.8%, respectively.

As to `CC1=C2[C@H]3OC(=O)[C@@H](C)[C@@H]3CC[C@@]2(C)C=CC1=O` [SANTONIN], the inhibition at 100 µM in data set [1] is -36.8%; in data set [3] it was -6.09%. For the same compound, the Activity result in data set [2], in [4], in data set [5], in [8], in data set [11] and in [12] was “Non-toxic” throughout. The inhibition at 1 µM is -40.2% in [6] and 23.1% in data set [7]. Moreover, the values for the inhibition at 10 µM in data set [9] and in data set [10] were 25.6% and 3.65%, respectively.

`Cc1cc(OCc2cnnn2-c2ccc3c(c2)OCO3)c(C)c2c1CC[C@H]1[C@H](C)C(=O)O[C@@H]21`: the values for the inhibition at 100 µM in data set [1] and in [3] were 32.6% and 29.5%, respectively. In addition, the Activity entry in [2], in data set [4], in data set [5], in data set [8], in data set [11] and in data set [12] was “Non-toxic” each time. Also, the inhibition at 1 µM in data set [6] came out at 29.5%; in [7], 14.7%. The inhibition at 10 µM was found to be 45.3% in data set [13] and 50.5% in data set [9].

Turning to `Cc1cc(OCc2cnnn2-c2cccc(Br)c2COc2cccc(Br)c2)c(C)c2c1CC[C@H]1[C@H](C)C(=O)O[C@@H]21`, the results for the inhibition at 100 µM in [1] and in [15] were 17.5% and 2.5%, respectively. Also, the Activity entry in data set [2] was “Non-toxic”; in data set [4], “Toxic”; in [5], “Toxic”; in data set [8], “Non-toxic”; in data set [11], “Non-toxic”; in [12] it was “Non-toxic”. The inhibition at 1 µM in data set [6] is 14.2%; in [7], 24.2%. In data set [9], the inhibition at 10 µM was found to be 16.7%.

Take `Cc1cc(OCc2cnnn2-c2cccc(I)c2)c(C)c2c1CC[C@H]1[C@H](C)C(=O)O[C@@H]21`: the inhibition at 100 µM was 15.8% in data set [1] and 3.15% in data set [3]. Moreover, the Activity result in [2], in data set [4], in data set [5], in data set [8], in data set [11] and in data set [12] was “Non-toxic” in each case. The inhibition at 1 µM in [6] and in data set [7] was 15.8% throughout. In addition, the inhibition at 10 µM in data set [13] and in [9] was 20% throughout.

Take `Cc1cc(OCc2cnnn2-c2c(Br)ccc(I)c2F)c(C)c2c1CC[C@H]1[C@H](C)C(=O)O[C@@H]21`: in [1], the inhibition at 100 µM worked out at 11.4%. For the same compound, the Activity entry in [2], in data set [4], in [5], in [8], in data set [11] and in [12] was “Non-toxic” throughout. The inhibition at 1 µM in data set [7] stood at 8.57%. Further, the inhibition at 10 µM in data set [9] was 50%.

Consider `COc1cc(-n2nncc2COc2cc(C)c3c(c2C)[C@@H]2OC(=O)[C@@H](C)[C@@H]2CC3)cc(OC)c1OC`, for which the inhibition at 100 µM in data set [1] worked out at 14.7%; in [3] it was 16.8%. For the same compound, the Activity entry in [2], in data set [4], in data set [5], in [8], in data set [11] and in [12] was “Non-toxic” each time. The values for the inhibition at 1 µM in [6] and in data set [7] were 20% and 16.8%, respectively. In addition, the results for the inhibition at 10 µM in data set [13] and in [9] were 14.7% and 26.3%, respectively.

Regarding `Cc1cc(OCc2cnnn2-c2cc(F)ccc2I)c(C)c2c1CC[C@H]1[C@H](C)C(=O)O[C@@H]21`, the inhibition at 100 µM was found to be 14.2% in data set [1] and 19.2% in data set [15]. The Activity entry in data set [2] was “Non-toxic”; in data set [4], “Toxic”; in [5], “Toxic”; in data set [8], “Non-toxic”; in data set [11] it was “Toxic”; in [12], “Toxic”. Moreover, the “inhibition (INH)” value came to 17.5% in [6] and 19.16% in [15]. The figures for the inhibition at 1 µM in [6] and in data set [7] were 21.4% and 20.8%, respectively. Moreover, the inhibition at 10 µM in [13] worked out at 31.4%; in data set [9] it was 24.2%; in data set [10], 10.8%.

Regarding `Cc1ccc(I)cc1-n1nncc1COc1cc(C)c2c(c1C)[C@@H]1OC(=O)[C@@H](C)[C@@H]1CC2`, the inhibition at 100 µM is 16.8% in data set [1] and 15.8% in [3]. The Activity result in [2], in [4], in data set [5], in [8], in [11] and in [12] was “Non-toxic” each time. In addition, the inhibition at 1 µM in data set [6] is 15.8%; in data set [7], 34.7%. In addition, the inhibition at 10 µM is 20% in [13] and 14.7% in [9].
